Laboratory results taken from ChEMBL document CHEMBL1129688, “ATP-citrate lyase as a target for hypolipidemic intervention. Design and synthesis of 2-substituted butanedioic acids as novel, potent inhibitors of the enzyme” (J Med Chem, 1996).
pKi: −log10 of the molar value.

Legend:
ATP-citrate synthase [1] = target: T1, ATP-citrate synthase (Rattus norvegicus, UniProt P16638); assay: Inhibitory activity against rat ATP-citrate lyase activity by the […] dehydrogenase catalyzed reduction of oxaloacetate by NADH.
T1 sequence (P16638 whole entry): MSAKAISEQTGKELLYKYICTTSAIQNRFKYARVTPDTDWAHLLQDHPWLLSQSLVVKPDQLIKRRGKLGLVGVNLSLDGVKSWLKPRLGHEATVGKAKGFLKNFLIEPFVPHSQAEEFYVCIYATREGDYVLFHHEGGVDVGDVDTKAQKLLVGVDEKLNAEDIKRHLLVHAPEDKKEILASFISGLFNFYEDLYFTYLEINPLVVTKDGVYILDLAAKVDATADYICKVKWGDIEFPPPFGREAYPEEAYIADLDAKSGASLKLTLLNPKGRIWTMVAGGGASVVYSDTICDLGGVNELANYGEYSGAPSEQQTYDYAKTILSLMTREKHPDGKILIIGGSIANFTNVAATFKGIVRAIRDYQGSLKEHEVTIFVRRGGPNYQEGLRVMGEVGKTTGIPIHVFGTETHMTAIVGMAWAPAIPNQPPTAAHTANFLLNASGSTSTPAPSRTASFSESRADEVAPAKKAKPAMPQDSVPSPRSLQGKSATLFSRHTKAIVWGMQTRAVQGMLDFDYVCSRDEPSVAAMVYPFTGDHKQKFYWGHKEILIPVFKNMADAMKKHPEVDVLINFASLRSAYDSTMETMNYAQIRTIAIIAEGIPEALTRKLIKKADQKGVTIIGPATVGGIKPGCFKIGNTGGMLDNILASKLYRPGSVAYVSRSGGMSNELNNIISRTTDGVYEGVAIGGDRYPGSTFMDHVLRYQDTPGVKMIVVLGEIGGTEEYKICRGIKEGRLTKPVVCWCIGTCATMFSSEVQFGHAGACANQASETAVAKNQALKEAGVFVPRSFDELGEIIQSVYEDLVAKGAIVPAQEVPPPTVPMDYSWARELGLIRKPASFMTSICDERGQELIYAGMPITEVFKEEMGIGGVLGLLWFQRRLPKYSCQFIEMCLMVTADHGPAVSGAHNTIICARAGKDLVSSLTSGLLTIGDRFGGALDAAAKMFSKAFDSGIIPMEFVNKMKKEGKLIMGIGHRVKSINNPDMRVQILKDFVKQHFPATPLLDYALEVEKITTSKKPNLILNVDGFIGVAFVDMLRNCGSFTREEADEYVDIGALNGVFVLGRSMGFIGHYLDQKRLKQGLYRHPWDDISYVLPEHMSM
Summary of the method: (§1)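 Purified rat ACL or recombinant human ACL was assayed by coupling oxaloacetate formation to malate dehydrogenase reduction with NADH. Buffer: Tris 100 mM pH 8.0, MgCl2 10 mM, KCl 10 mM, DTT 10 mM, plus ATP and NADH. CoA was 200 μM, and citrate was added to 100 μM (its Km) to start the reaction. A340 decrease was followed over 20 min. Ki came from fitting v = Vmax/(2 + [I]/Ki), assuming citrate-competitive inhibition.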

ATP-citrate synthase [2] = target: T2, ATP-citrate synthase (Homo sapiens, UniProt P53396); assay: (§2) Inhibitory activity against human recombinant ATP-Citrate Lyase activity was measured by the […] dehydrogenase catalyzed reduction of oxaloacetate by NADH; summary of the method: as §1
T2 sequence (P53396 whole entry): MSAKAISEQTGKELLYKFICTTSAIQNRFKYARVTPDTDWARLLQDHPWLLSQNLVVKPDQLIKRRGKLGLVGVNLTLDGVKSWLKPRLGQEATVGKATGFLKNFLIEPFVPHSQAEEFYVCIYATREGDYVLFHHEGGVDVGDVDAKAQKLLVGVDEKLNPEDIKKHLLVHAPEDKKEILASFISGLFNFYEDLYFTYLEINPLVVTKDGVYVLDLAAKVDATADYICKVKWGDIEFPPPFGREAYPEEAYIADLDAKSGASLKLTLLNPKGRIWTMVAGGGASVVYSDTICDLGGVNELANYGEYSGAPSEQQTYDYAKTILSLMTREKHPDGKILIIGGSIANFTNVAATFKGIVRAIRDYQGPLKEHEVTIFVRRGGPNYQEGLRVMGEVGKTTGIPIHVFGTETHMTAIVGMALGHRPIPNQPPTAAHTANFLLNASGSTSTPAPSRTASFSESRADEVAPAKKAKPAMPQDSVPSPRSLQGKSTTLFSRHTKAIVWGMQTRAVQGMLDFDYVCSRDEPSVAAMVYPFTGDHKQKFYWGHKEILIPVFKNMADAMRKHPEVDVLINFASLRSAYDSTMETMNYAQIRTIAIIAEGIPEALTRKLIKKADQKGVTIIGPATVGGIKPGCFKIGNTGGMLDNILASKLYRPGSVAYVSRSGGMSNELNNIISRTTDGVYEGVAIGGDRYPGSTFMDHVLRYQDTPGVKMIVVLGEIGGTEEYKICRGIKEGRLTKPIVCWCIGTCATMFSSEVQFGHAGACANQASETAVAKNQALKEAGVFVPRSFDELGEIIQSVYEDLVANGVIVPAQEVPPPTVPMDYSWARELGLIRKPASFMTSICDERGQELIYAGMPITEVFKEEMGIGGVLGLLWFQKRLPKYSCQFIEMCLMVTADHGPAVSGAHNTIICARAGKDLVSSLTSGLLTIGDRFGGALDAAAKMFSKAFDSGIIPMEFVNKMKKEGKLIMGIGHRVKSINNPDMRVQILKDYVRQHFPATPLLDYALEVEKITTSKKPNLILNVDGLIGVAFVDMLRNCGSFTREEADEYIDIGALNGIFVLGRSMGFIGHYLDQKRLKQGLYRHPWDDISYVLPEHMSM

[3] = target: T3, ATP-citrate synthase (Homo sapiens) (UniProt P53396); assay: as §2; settings: concentration not given here; summary of the method: as §1
T3 sequence (whole entry): T2 sequence (P53396 whole entry)

ATP-citrate synthase [4] = target: T1, ATP-citrate synthase; assay: Inhibition of recombinant ATP-Citrate Lyase activity as […] dehydrogenase catalyzed reduction of oxaloacetate by NADH; settings: in the assay text read “purified rat ATP-Citrate Lyase” for “recombinant ATP-Citrate Lyase”; summary of the method: as §1
ATP-citrate synthase [5] = target: T2, ATP-citrate synthase; assay: Inhibitory activity against human recombinant ATP-Citrate Lyase was measured by the […] dehydrogenase catalyzed reduction of oxaloacetate by NADH; summary of the method: as §1
HepG2 [6] = assay: Percent reduction of fatty acid synthesis in human hepatoma cell line, HepG2 at 1000 uM concentration; format: functional; design: scale not given: the % may be the effect or the level left
Summary of the method: (§3)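 HepG2 cells were grown in DMEM with Hepes, bicarbonate, glutamine and 10% FCS to 80–90% confluence, then kept overnight serum-free. Vehicle or compound was added at the stated final concentration for 2.5 h. ³H2O (71 μCi/mmol) was present for the final 90 min. Synthesis rates came from ³H incorporated into cellular cholesterol or fatty acids, relative to vehicle control.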

HepG2 [7] = assay: Percent control of ATP levels in human hepatoma cell line, HepG2 at 1000 uM concentration; format: functional
Summary of the method: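 Serum-starved HepG2 cells (grown to 80–90% confluence in DMEM/10% FCS, then overnight without serum) were exposed to vehicle or compound at the stated final concentration for 2.5 h. Cellular ATP was then measured as a toxicity check and expressed as % of vehicle control.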

HepG2 [8] = assay: Percent reduction of cholesterol synthesis in human hepatoma cell line, HepG2 at 1000 uM concentration; format: functional; design: scale not given: the % may be the effect or the level left; summary of the method: as §3

SMILES | pKi (ATP-citrate synthase [1]) | further results
O=C(O)CC(O)(CSCCCCCC(=O)c1ccc(Cl)cc1Cl)C(=O)O (configuration not stated) | 3.89 | –
O=C(O)CC(O)(CCCCCCCCc1ccc(Cl)cc1Cl)C(=O)O (configuration not stated) | 5.54 | –
O=C(O)CC(O)(CSCCCc1ccc2ccccc2c1)C(=O)O (configuration not stated) | – | pKi (ATP-citrate synthase [2]): 3.52
O=C(O)CC(O)(CSCCCCCCc1ccccn1)C(=O)O (configuration not stated) | – | inhibition [3]: 30%
O=C(O)CC(O)(CSCCCCCCCCCc1ccc(Cl)cc1Cl)C(=O)O (configuration not stated) | 3.52 | –
O=C(O)CC(O)(CSCCc1ccc(Cl)cc1Cl)C(=O)O (configuration not stated) | – | pKi (ATP-citrate synthase [4]): 3.32
O=C(O)CC(O)(CSCCCCCCc1c(Cl)cccc1Cl)C(=O)O (configuration not stated) | 4.12 | –
O=C(O)CC(O)(CSCCCCCCc1c(Cl)cc(Cl)cc1-c1ccccc1)C(=O)O (configuration not stated) | – | pKi (ATP-citrate synthase [4]): 5.00
O=C(O)CC(CSCCCCCCc1ccc(Cl)cc1Cl)C(=O)O (configuration not stated) | 5.59 | –
O=C(O)CC(O)(CSCCCCCSc1ccc(Cl)cc1Cl)C(=O)O (configuration not stated) | 5.00 | –
O=C(O)CC(O)(CSCCCCCCCc1ccc(Cl)cc1Cl)C(=O)O (configuration not stated) | 5.14 | –
O=C(O)CC(O)(CSCCCCCCc1ccccc1Cc1ccccc1)C(=O)O (configuration not stated) | – | pKi (ATP-citrate synthase [4]): 4.03
COc1ccc(CCCCCCSCC(O)(CC(=O)O)C(=O)O)cc1 (configuration not stated) | – | pKi (ATP-citrate synthase [4]): 3.55
O=C(O)CC(O)(CSCCCCCCc1ccccc1Cl)C(=O)O (configuration not stated) | 4.16 | –
O=C(O)CC(O)(CSCCCCCCc1cccnc1)C(=O)O (configuration not stated) | – | inhibition [3]: 35%
O=C(O)CC(O)(CSCCCCCCc1ccccc1[N+](=O)[O-])C(=O)O (configuration not stated) | – | pKi (ATP-citrate synthase [4]): 4.12
O=C(O)CC(O)(CSCCCCCCc1ccc(O)cc1)C(=O)O (configuration not stated) | 3.38 | –
O=C(O)CC(CSCCCCC[S+]([O-])c1ccc(Cl)cc1Cl)C(=O)O (configuration not stated) | 3.88 | –
O=C(O)CC(O)(CSCCCc1ccc(Cl)cc1Cl)C(=O)O (configuration not stated) | – | pKi (ATP-citrate synthase [4]): 3.41
O=C(O)CC(O)(CC(=O)CCCCCc1ccc(Cl)cc1Cl)C(=O)O (configuration not stated) | 4.60 | –
O=C(O)CC(O)(CSCCCCCCc1cccc(Cl)c1)C(=O)O (configuration not stated) | 3.82 | –
O=C(O)CCCSCCCCCCc1ccc(Cl)cc1Cl | 4.60 | –
O=C(O)CC(O)(CSCCCCCCc1ccc(-c2ccccc2)cc1)C(=O)O (configuration not stated) | 4.42 | –
O=C(O)CC(O)(CSCCCCCCc1ccccc1)C(=O)O (configuration not stated) | – | pKi (ATP-citrate synthase [4]): 3.15; pKi (ATP-citrate synthase [5]): 3.49
O=C(O)CC(O)(CSCCCC/C=C\c1ccc(Cl)cc1Cl)C(=O)O (configuration not stated) | 5.13 | –
O=C(O)CC(O)(CSCCCCCCc1ccc(Cl)cc1Cl)C(=O)O (configuration not stated) | – | pKi (ATP-citrate synthase [4]): 5.48; Control (HepG2 [6]): 107%; Control (HepG2 [7]): 100%; Control (HepG2 [8]): 116%
O=C(O)CC(O)(CSCCCCCCc1cccc(Cl)c1Cl)C(=O)O (configuration not stated) | 5.14 | –
O=C(O)CC(O)(CSCCCCCS(=O)(=O)c1ccc(Cl)cc1Cl)C(=O)O (configuration not stated) | 4.19 | –
